We go through one compound from ChEMBL document CHEMBL2331234, “Novel analgesic/anti-inflammatory agents: 1,5-diarylpyrrole nitrooxyalkyl ethers and related compounds as cyclooxygenase-2 inhibiting nitric oxide donors” (J Med Chem, 2013).

The subject of one assay is J774. Nature of the assay: Selectivity index, ratio of IC50 for COX1 in mouse J774 cells […]. The format is cell-based.
Assay [1] in a line: (§1) Inhibition of interleukin 1 beta-induced glycosaminoglycan release in bovine articular cartilage of metacarpophalangeal joints of feet treated 48 hrs after interleukin 1beta-challenge by DMB colorimetric assay. The format is functional, Bos taurus. In short, it runs like this: (§2)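 Bovine metacarpophalangeal cartilage slices (about 100 mg per well) were cultured in serum-free DMEM at 37 °C, 5% CO2, with medium changed on days 1 and 2. On day 3 the slices were challenged with IL-1β 30 ng/mL plus compound for 48 h. GAG release was measured by the DMB (Farndale) assay and expressed as % of IL-1β alone, n = 3. EC50 is given with 95% CI.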

The next assay is filed under the species Bos taurus. The assay is described as §1. The assay is classed as functional. In short, it runs like this: as §2
The test system of assay [2] is Rattus norvegicus. Nature of the assay: Antiinflammatory activity in Sprague-Dawley/Wistar rat assessed as decrease in carrageenan-induced hyperalgesia at 10 mg/kg, po administered 4 hrs after carrageenan-challenge measured after 120 mins (reference value: 31.4 +/- 3.7 g). The assay is classed as functional.
Assay [3] concerns Rattus norvegicus. Nature of the assay: Antiinflammatory activity in Sprague-Dawley/Wistar rat assessed as decrease in carrageenan-induced paw edema at 10 mg/kg, po administered 3 hrs 30 mins after carrageenan-challenge measured after 60 mins (reference value: 2.48 +/- 0.06 mL). The format is functional.
A further assay relates to Aorta. Nature of the assay: Vasorelaxant activity in Wistar rat endothelium-removed thoracic aortic rings assessed as reduction of KCl-induced vasoconstriction at 0.001 uM to 10 uM treated after KCl-challenge in presence of guanylate cyclase inhibitor 1H-[1,2,4]-oxadiazolo[4,3-a]quinoxalin-1-one. The assay is classed as functional, tissue-based. In short, it runs like this: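 Endothelium-denuded aortic rings from male Wistar rats (250-350 g) were preincubated with ODQ 1 µM. Rings were contracted with KCl 30 mM, then given 3-fold increasing concentrations from 1 nM to 10 µM. Emax is the % relaxation of KCl tone. pIC50 was calculated when efficacy reached 50%, from 6-10 experiments.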

Assay [4] deals with Prostaglandin G/H synthase 1 (Homo sapiens, UniProt P23219). Nature of the assay: Inhibition of COX1 in human whole blood assessed as reduction in TXB2 generation. In short, it runs like this:
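Clotting assay in whole blood from three healthy volunteers with no NSAID for 2 weeks. Compounds in DMSO were added at 0.1-300 µM final. Blood clotted in glass tubes at 37 °C for 1 h. Serum TXB2 was measured by RIA as a reflection of platelet COX-1 activity driven by endogenous thrombin.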

The source made the active and inactive calls. The rule behind the calls is not given here. Where only a bound is given, the exact number is not on record here.

Chain of Prostaglandin G/H synthase 1 (P23219 whole entry): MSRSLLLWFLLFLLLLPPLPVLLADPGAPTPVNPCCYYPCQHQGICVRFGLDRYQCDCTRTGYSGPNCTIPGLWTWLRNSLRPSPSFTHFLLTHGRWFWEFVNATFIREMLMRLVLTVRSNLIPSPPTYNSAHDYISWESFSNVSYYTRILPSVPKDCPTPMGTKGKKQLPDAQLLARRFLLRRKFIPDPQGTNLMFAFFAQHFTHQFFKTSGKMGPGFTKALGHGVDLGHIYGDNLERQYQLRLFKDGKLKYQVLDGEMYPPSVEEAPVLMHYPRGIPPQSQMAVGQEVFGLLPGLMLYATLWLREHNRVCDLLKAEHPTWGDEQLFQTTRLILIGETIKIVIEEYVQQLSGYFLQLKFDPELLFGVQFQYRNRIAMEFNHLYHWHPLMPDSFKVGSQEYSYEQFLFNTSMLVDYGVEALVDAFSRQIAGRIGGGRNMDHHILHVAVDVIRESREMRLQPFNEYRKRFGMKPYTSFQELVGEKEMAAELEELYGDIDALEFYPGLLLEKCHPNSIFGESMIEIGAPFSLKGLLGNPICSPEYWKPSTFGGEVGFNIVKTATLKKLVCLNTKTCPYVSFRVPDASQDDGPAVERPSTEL

For orientation: IC50 means the point on the concentration scale where inhibition reaches its midpoint. One may read the IC80 as the concentration at which the effect reaches the 80% level. With `Cc1c(CCOCCO[N+](=O)[O-])cc(-c2ccc(S(C)(=O)=O)cc2)n1-c1ccc(F)cc1`, the Ratio IC50 with J774 is more than 714. For the same compound, the results for the 50% inhibitory concentration (IC50) in assay [1] and in assay [4] were 1.5 µM and 31.2 µM, respectively. In addition, the inhibition entry (in the assay filed under Bos taurus; in assay [4]) was “Dose-dependent effect” each time. In addition, the Activity is 48.3 g in the assay on Rattus norvegicus [2] and 1.87 mL with Rattus norvegicus [3]. Moreover, the result in the assay on Aorta was inactive. The IC80 in assay [4] stood at 63.3 µM.
